L major viab – Leishmania major promastigote growth inhibition | actives 9% (n = 200,000) | Leishmania major promastigotes, resazurin fluorescence viability | inhibition, % at 10 µM | AID 1063;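 further: promastigotes grown with compound for 44 hours at 28 °C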
Wee1 stabilizer – blocks degradation of human Wee1 kinase; HeLa Luc-Wee1K328M stability, luciferase luminescence; 100% = proteasome inhibitor MG132 effect; reporter increase, % at 5 µM; AID 1321; actives 1.2% (n = 220,000); P30291;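 active means activation above the mean of all tested compounds plus 3 SD, set per screening run, cut at about 8.8% in these data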;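 further: cells exposed to compound for 20 h before luminescence read; 0% = DMSO alone and 100% = MG132 at 30 µM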
Arbovirus inh – arbovirus infection inhibition | arbovirus infection cell-based antiviral screen | actives 0.37% (n = 200,000) | inhibition, % at 10 µM; in the data active means inhibition above about 30%
PKD1 kinase inh – inhibitors of human PKD1 kinase; Q15139; PKD1 kinase fluorescence polarization assay; inhibition, % (concentration not given with the values); actives 0.056% (n = 200,000); AID 797
Rad51 HR inh – blocks human Rad51 in homologous recombination | hRad51 DNA strand exchange, fluorescence dequenching | AID 1385 | actives 0.085% (n = 200,000) | Q06609 | inhibition, % at 10 µM;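 active means inhibition above 40% at the single screening dose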;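 further: 0% = DMSO control wells and 100% = blanks with heterologous ssDNA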
Target sequence (Q06609 whole entry, looked up): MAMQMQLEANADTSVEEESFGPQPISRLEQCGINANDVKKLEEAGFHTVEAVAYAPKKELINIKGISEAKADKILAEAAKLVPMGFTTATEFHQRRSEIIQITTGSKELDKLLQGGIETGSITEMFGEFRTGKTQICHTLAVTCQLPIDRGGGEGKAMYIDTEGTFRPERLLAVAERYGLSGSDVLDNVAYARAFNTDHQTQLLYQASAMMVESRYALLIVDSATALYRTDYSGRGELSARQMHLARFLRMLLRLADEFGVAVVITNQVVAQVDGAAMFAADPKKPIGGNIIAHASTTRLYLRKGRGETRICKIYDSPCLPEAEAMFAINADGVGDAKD
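Test system – preformed human Rad51 ssDNA filaments · Reagent – Donor/quencher-labelled 47-bp dsDNA substrate · Incubation – 37 °C 15-min filament assembly, 30-min compound preincubation, 15-min exchange · Signal – FRET fluorescence dequenching, excitation 485 nm, emission 520 nm · Read-out – percent inhibition from fluorescence, normalised to plate control and blank means · Benchmarks – plate control and blank wells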
CHOP inhibitor – inhibitors of CHOP induction in ER stress response; actives 3.8% (n = 220,000); AID 2732; inhibition, % at 10 µM; CHO-K1 CHOP-promoter luciferase, tunicamycin-induced, 15-18 h;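 active means compounds that reduced the stress-induced luciferase reporter signal by more than about 70% of percent inhibition, limit read from the data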;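 further: 0% = tunicamycin plus vehicle and 100% = wells without tunicamycin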
* = called active by the depositor; . = not tested or not shown. Compounds with a hit are over-represented: about 12% of the library has one in this group of screens. Unless noted, no stated cut-off is given here; in the data, active means inhibition above about 50%; inactive means the rest.

SMILES | L major viab | Wee1 stabilizer | Arbovirus inh | PKD1 kinase inh | Rad51 HR inh | CHOP inhibitor
COc1ccccc1C(=O)C1CCCN(C(=O)CN2CCCCC2=O)C1 (stereo unspecified) | -2.9 | 5.1 | 1.3 | -12.6 | . | 14.8
O=[N+]([O-])c1ccc(S(=O)(=O)CC(CN2CCOCC2)N2CCOCC2)cc1 (stereo unspecified) | 6.4 | -2.3 | 10.2 | -4.9 | -1.6 | 11.3
Cc1sc(NC(=O)c2ccco2)c(C(c2cccnc2)N2CCN(C)CC2)c1C (stereo unspecified) | 9.1 | -1.3 | 3.5 | -8.0 | 7.8 | 11.6
O=C(Cn1c(C(=O)N2CCN(C3CCCCC3)CC2)cc2sccc21)c1ccccc1 | 81.1* | -0.7 | -22.9 | 9.0 | -11.5 | 46.7
COCC(=O)Nc1ccccc1Br | 54.3* | 1.0 | 5.7 | 1.2 | 1.8 | 15.7
CCN(CC)c1ccc(NC(=O)CN2CCN(c3ccc(F)cc3)CC2)cc1 | 71.7* | 4.8 | 6.4 | 2.4 | 0.4 | 61.3
CCOC(=O)Cn1c2c(c(=N)c3c1CCC3)CCCC2 | 18.4 | 0.1 | 4.5 | -1.4 | 6.8 | 12.4
COc1ccc(-c2nc(CN(CC3CCC(=O)N3)C(C)C)c(C)o2)c(C)c1C (stereo unspecified) | 79.2* | 2.9 | -2.6 | -5.5 | -8.2 | 29.4
Cc1ccc2nc(-c3ccc(NS(=O)(=O)c4ccc(F)c(F)c4)cc3)sc2c1 | 5.0 | 2.0 | -39.5 | -2.5 | -10.6 | 85.2*
CCc1ccc2c(c1)C1(SC(NC(C)=O)=NN1C(C)=O)C(=O)N2CC (stereo unspecified) | 4.9 | -0.1 | 0.8 | -6.8 | 6.2 | -5.1
CCOc1ccc(N(CCCCO)C(=S)NC(=O)c2ccc(C)c(Br)c2)cc1 | -4.8 | 3.0 | -3.8 | 1.7 | 4.2 | -15.3
CCOC(=O)Cn1nc(C)n(-c2c(C)cccc2C)c1=O | 3.9 | 1.0 | 3.4 | 0.7 | -0.7 | -0.1
C/C(=N\NC(N)=O)c1cccc(Cl)c1 | 82.7* | -0.1 | 0.7 | -7.2 | -1.2 | 14.3
COc1cccc(OCc2nnc(SCC(=O)NCc3ccco3)n2CCc2ccccc2)c1 | 91.2* | -0.8 | -14.9 | -3.3 | -12.7 | 23.1
CCCCC(c1nnnn1Cc1ccco1)N1CCN(c2nc3ccccc3s2)CC1 (stereo unspecified) | 97.5* | 0.9 | -16.9 | 12.5 | 5.1 | 32.1
O=[N+]([O-])c1ccc2c(c1)C(O)n1nc(-c3ccc(Cl)cc3Cl)nc1S2 (stereo unspecified) | -4.5 | 12.8* | -2.0 | -1.5 | 1.9 | 25.0
Cc1cc2[nH]c3c(c[n+](C)c4ccccc34)c2cc1C | 100.4* | 6.1 | -35.9 | -3.9 | 33.5 | -170.8
COc1ccccc1CC(=O)Nc1ccc(OC)c(OC)c1 | -5.7 | -1.5 | 0.0 | -5.4 | 2.9 | 20.4
Cc1c2cnn(CC(=O)Nc3c(F)c(F)cc(F)c3F)c(=O)c2c(C)n1Cc1ccc(F)cc1 | -5.5 | -0.2 | -2.2 | -4.3 | 0.5 | 78.6*
O=C(NC12CC3CC(CC(C3)C1)C2)c1ccccc1 | -6.2 | 0.8 | -4.7 | 0.6 | . | 4.8
C/C(=C\C(=O)c1ccncc1)Nc1ccccc1O | 56.7* | 1.9 | -14.1 | 3.1 | -5.3 | 35.0
CCN(CC)CCCNC(=O)C1c2ccccc2Oc2ccccc21 | 17.7 | -0.7 | 2.0 | -1.6 | -7.9 | 2.5
COc1ccc2nc(NC(=O)CSc3nnnn3C)sc2c1 | -1.9 | 5.0 | -6.1 | -0.1 | 0.5 | 0.1
Cc1ccc(N(CC(=O)NC(C)c2ccccc2)S(=O)(=O)c2cccs2)cc1 (stereo unspecified) | 89.1* | 2.6 | -4.2 | -5.8 | 10.8 | 36.2
Cc1ccc(NNC(=O)C(=O)N2CCCCC2)cc1 | 65.7* | 0.4 | -20.4 | 9.7 | 1.1 | -31.8
SMILES | L major viab | Wee1 stabilizer | Arbovirus inh | PKD1 kinase inh | Rad51 HR inh | CHOP inhibitor
COc1ccc(NC(=S)Nc2ccccc2)cc1 | . | -3.0 | . | . | . | -20.3
c1ccc2c(c1)[nH]c1c(N3CCC4(CC3)OCCO4)ncnc12 | 25.1 | -0.2 | 0.2 | 8.0 | -0.8 | 33.1
Cc1ccccc1-n1c(SCC(=O)NC(N)=O)nc2sc(-c3ccccc3)cc2c1=O | 60.9* | -3.0 | 6.5 | 9.8 | 9.0 | 37.9
C=CCn1c(Cc2ccccc2)n[nH]c1=S | -1.6 | 1.2 | 11.4 | -1.3 | 5.2 | -3.8
NC(=S)Nc1cccc2cccnc12 | 89.3* | 2.8 | 13.3 | -3.3 | -8.1 | 7.0
CCC(NC(=O)c1ccccc1NC(=O)c1ccco1)C(=O)O (stereo unspecified) | 89.0* | 1.4 | 0.3 | 1.8 | 2.5 | 69.3
Cc1ccc2nc(NC(=O)CNS(=O)(=O)c3ccc(Br)s3)sc2c1 | 0.1 | 0.6 | 1.1 | -2.2 | 6.1 | 3.3
O=C(Nc1ccccc1C(F)(F)F)N1CCN(c2ccccn2)CC1 | -2.1 | -3.4 | -7.1 | 6.7 | 2.8 | -3.6
Cc1cc(C)n(-c2ccc3cccc(NS(C)(=O)=O)c3n2)n1 | 46.0 | 2.3 | -37.0 | -4.9 | -12.8 | 74.2*
COc1ccc(C(=O)COc2ccccc2C(=O)Nc2ccccc2)cc1 | 15.0 | -2.9 | -1.8 | -5.1 | . | 1.7
CC(C)NC(=O)C1CCN(C(=O)c2ccc(-c3ccccc3)cc2)CC1 | -5.9 | 10.8* | 3.4 | -2.1 | -3.3 | 25.2
CCOc1cccc(CN2CCN(CCc3ccccc3)C(CCO)C2)c1O (stereo unspecified) | 9.7 | -2.6 | 2.9 | -11.0 | 3.5 | 3.7
Cc1ccc(N2C(=O)C3C4C=CC(CNC(=S)N5CCN(c6ccccc6)CC5)(O4)C3C2=O)cc1 (stereo unspecified) | -4.0 | -1.2 | -5.0 | 5.0 | -1.8 | -2.2
O=C(NNS(=O)(=O)c1ccc(F)cc1)C1CCN(Cc2cccc(F)c2)CC1 | 85.8* | -1.7 | 12.1 | -6.9 | 5.3 | 16.5
O=C(OC1C[C@@H]2CC3C[C@H](C1)N2CC3=O)c1c[nH]c2ccccc12 (stereo partly specified) | . | . | . | . | -10.8 | .
C=CCn1c(Cc2nc3ccc(Cl)cc3[nH]2)n[nH]c1=S | -9.3 | 0.1 | 5.2 | -7.3 | -1.8 | 81.5*
COc1ccc(NC(=O)Nc2nc3c(s2)CCCC3)cc1 | 53.5* | -0.1 | 13.8 | -6.0 | 5.8 | 42.6
O=C(c1ccc2c(c1)OCO2)C1CCCN(Cc2cccn2-c2cccnc2)C1 (stereo unspecified) | 94.4* | -1.7 | 0.9 | 2.7 | 16.1 | 24.6
Cc1ccc(NC(=O)Cn2nnc3ccccc32)cc1 | 3.6 | 10.4* | -0.2 | 15.5 | -0.3 | -9.4
COC(=O)c1ccccc1NC(=O)c1cccs1 | 7.2 | -0.8 | 2.8 | -0.7 | -0.2 | 33.4
CCN(CC)c1ccc(/C=N/Nc2nc(C)cc(=O)[nH]2)c(O)c1 | 98.6* | -2.3 | -37.8 | 9.7 | . | 60.3
COc1ccc2cc3cc(C(=O)NCCN4CCc5ccccc5C4)sc3nc2c1 | 50.0* | -1.6 | 3.7 | -7.1 | 5.5 | 32.6
Cc1nnc(SCc2nc3sc4c(c3c(=O)[nH]2)CCCC4)[nH]c1=O | -4.2 | -0.2 | 1.2 | -4.8 | -11.1 | 1.8
Cc1cc(N2CCN(C)CC2)nc2ccc(NC(=S)NCc3cccs3)cc12 | 99.2* | 5.4 | 5.9 | -4.0 | -3.1 | 0.8
